# Assay results as given in ChEMBL document CHEMBL2406950, “Replacement of a quinone by a 5-O-acetylhydroquinone abolishes the accidental necrosis inducing effect while preserving the apoptosis-inducing effect of renieramycin M on lung cancer cells” (J Nat Prod, 2013).
# Activity calls are given as the source filed them. The calls are words filed in the database; no cut-off is given here.
# Legend:
# [1] = Toxicity in human HK2 cells assessed as induction of accidental necrosis at 20 uM after 24 hrs by propidium iodide staining; format: cell-based; conditions: hk-2, 24 h
# Summary of the method: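 Normal human kidney HK-2 cells exposed to compound at 20 μM for 24 h. Accidental necrotic cells identified by propidium iodide staining and expressed as percentage.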
# [2] = Induction of intracellular superoxide anion generation in human H23 cells at 20 uM after 6 hrs by DCFH2-DA staining based fluorescence assay in presence of dihydroethidium relative to control; format: cell-based; conditions: nci-h23, 6 h
# Summary of the method: (§1)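 Seeded cells loaded 30 min at 4 °C with 10 μM probe in PBS: HPF for hydroxyl radical, DHE for superoxide. Then 20 μM compound was added for 0−6 h at 37 °C. Plate fluorescence read at ex 490/515 nm (HPF) and ex 488/610 nm (DHE). Triplicate samples.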
# NCI-H23 [3] = assay: Induction of intracellular hydroxyl radical generation in human H23 cells at 20 uM after 6 hrs by DCFH2-DA staining based fluorescence assay in presence of HPF; format: functional, cell-based; summary of the method: as §1
# NCI-H23 [4] = assay: Induction of intracellular H2O2 generation in human H23 cells at 20 uM after 6 hrs by DCFH2-DA staining based fluorescence assay in presence of sodium pyruvate; format: functional, cell-based
# Summary of the method: (§2)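 Seeded cells (24 h) loaded 30 min at 4 °C with 10 μM DCFH2-DA in PBS, with or without 1 mM scavenger (NAC, or sodium pyruvate for H2O2). Then 20 μM compound was added and cells incubated 0−6 h at 37 °C. Fluorescence read at ex 480 nm / 530 nm band-pass. Triplicate samples.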
# NCI-H23 [5] = assay: Induction of intracellular ROS generation in human H23 cells at 20 uM after 6 hrs by DCFH2-DA staining based fluorescence assay in presence of N-acetylcysteine; format: functional, cell-based; summary of the method: as §2
# NCI-H23 [6] = assay: Induction of intracellular ROS generation in human H23 cells at 20 uM after 6 hrs by DCFH2-DA staining based fluorescence assay; format: functional, cell-based
# Summary of the method: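 H23 cells seeded 24 h at 37 °C, medium removed, then loaded with DCFH2-DA (10 μM final) in PBS for 30 min at 4 °C. Compound added at 20 μM and incubated 6 h at 37 °C. Fluorescence read on a microplate reader (excitation 480 nm, 530 nm band-pass). Triplicate samples, means ± SD.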
# NCI-H23 [7] = assay: Induction of ROS generation in human H23 cells assessed as apoptotic cells at 20 uM after 24 hrs by Hoechst 33342/propidium iodide staining-based fluorescence microscopy in presence of N-acetylcysteine; format: functional, cell-based
# Summary of the method: (§3)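 Cells plated 24 h, then incubated 1 h at 37 °C with or without 1 mM NAC before 20 μM compound for 24 h. Staining used 10 μM Hoechst 33342 plus 10 μM PI for 30 min at 37 °C. Condensed or fragmented nuclei were scored as apoptotic and PI-stained nuclei as accidental necrotic, by fluorescence microscopy.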
# [8] = Induction of accidental necrosis in human H23 cells assessed as loss of membrane integrity at 5 to 20 uM after 24 hrs by trypan blue exclusion assay; format: cell-based; conditions: nci-h23, 24 h
# Summary of the method: (§4)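 Attached cells exposed 24 h to 0−20 μM were collected into 3% FBS/PBS and fixed in absolute ethanol at −20 °C for 24 h. They were stained 40 min at 37 °C in PI buffer containing RNase A and Triton X-100. Sub-G0 fraction was taken from the flow cytometry DNA histogram. The same cells were stained with trypan blue and counted on an automated counter, with membrane-damaged cells scored as necrotic.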
# NCI-H23 [9] = assay: Induction of apoptosis in human H23 cells assessed as accumulation of sub-G0 fraction after 24 hrs by propidium iodide staining-based flow cytometry; format: functional, cell-based; summary of the method: as §4
# NCI-H23 [10] = assay: Induction of apoptosis in human H23 cells at 1 to 20 uM after 24 hrs by Hoechst 33342/propidium iodide staining-based fluorescence microscopy; format: functional
# Summary of the method: (§5)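 H23 cells exposed to compound (0–20 μM range) for 24 h at 37 °C, then co-stained 30 min at 37 °C with 10 μM Hoechst 33342 and 10 μM PI. Scored by fluorescence microscopy: condensed or fragmented nuclei counted as apoptotic, PI-positive membrane-damaged cells counted as accidental necrotic. Results given as percentages; means ± SD of three independent experiments.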
# NCI-H23 [11] = assay: Cytotoxicity against human H23 cells assessed as cell viability after 24 hrs by MTT assay; format: functional, cell-based
# Summary of the method: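 H23 cells (1.5 × 10^5 cells/mL) grown 24 h at 37 °C in RPMI 1640, then exposed to 0−20 μM compound for 24 h at 37 °C. MTT (500 μg/mL) added for 4 h, formazan dissolved in DMSO, absorbance read at 570 nm. Viability expressed as percent of untreated control; at least three replicate cultures.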
# NCI-H23 [12] = assay: Induction of ROS generation in human H23 cells assessed as cell viability at 20 uM after 24 hrs by MTT assay in presence of N-acetylcysteine
# NCI-H23 [13] = assay: Induction of apoptosis in human H23 cells at 20 uM after 24 hrs by Hoechst 33342/propidium iodide staining-based fluorescence microscopy; format: functional, cell-based; summary of the method: as §5
# [14] = Toxicity in human H23 cells assessed as induction of accidental necrosis at 20 uM after 24 hrs by Hoechst 33342/propidium iodide staining-based fluorescence microscopy; format: cell-based; conditions: nci-h23, 24 h; summary of the method: as §5
# NCI-H23 [15] = assay: Cytotoxicity against human H23 cells assessed as cell viability at 20 uM after 24 hrs by MTT assay; format: functional, cell-based
# Summary of the method: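 H23 non-small-cell lung cancer cells (RPMI 1640, 5% FBS, 2 mM L-glutamine) plated at 1.5 × 10^5 cells/mL, grown 24 h at 37 °C, then exposed to compound 24 h at 37 °C. MTT 500 μg/mL added for 4 h; formazan dissolved in DMSO, absorbance read at 570 nm. Viability given as percent of untreated control; at least three replicate cultures.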
# [16] = Induction of ROS generation in human H23 cells assessed as accidental necrotic cells at 20 uM after 24 hrs by Hoechst 33342/propidium iodide staining-based fluorescence microscopy in presence of N-acetylcysteine; format: cell-based; conditions: nci-h23, 24 h; summary of the method: as §3
# [17] = Toxicity in human H23 cells assessed as induction of accidental necrosis at 1 to 20 uM after 24 hrs by Hoechst 33342/propidium iodide staining-based fluorescence microscopy; format: cell-based; conditions: nci-h23, 24 h
# Summary of the method: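 H23 cells exposed to 0−20 μM compound for 24 h at 37 °C, then stained 30 min at 37 °C with 10 μM Hoechst 33342 and 10 μM PI. PI-stained, membrane-damaged cells were scored as accidental necrotic under a fluorescence microscope.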
structure (smiles),measurement,setting,value
C/C=C(/C)C(=O)OC[C@H]1c2c(O)c(OC)c(C)c(OC(C)=O)c2C[C@H]2[C@H]3C4=C(C[C@@H]([C@H](C#N)N12)N3C)C(=O)C(C)=C(OC)C4=O,Activity,[1],Non-toxic
same,Activity,[2],Non-toxic
same,Activity,NCI-H23 [3],inactive
same,Activity,NCI-H23 [4],inactive
same,Activity,NCI-H23 [5],inactive
same,Activity,NCI-H23 [6],Active
same,Activity,NCI-H23 [7],Active
same,Activity,[8],1%
same,Activity,NCI-H23 [9],Dose-dependent effect
same,Activity,NCI-H23 [10],46%
same,Activity,NCI-H23 [11],Dose-dependent effect
same,Activity,NCI-H23 [12],Active
C/C=C(/C)C(=O)OC[C@H]1c2c(c(OC(C)=O)c(C)c(OC)c2OC(C)=O)C[C@H]2[C@H]3c4c(c(OC(C)=O)c(C)c(OC)c4OC(C)=O)C[C@@H]([C@H](C#N)N12)N3C,Activity,NCI-H23 [13],inactive
same,Activity,[14],Non-toxic
same,Activity,[1],Non-toxic
same,Activity,NCI-H23 [15],Active
same,Activity,NCI-H23 [6],inactive
C/C=C(/C)C(=O)OC[C@H]1C2=C(C[C@H]3[C@H]4C5=C(C[C@@H]([C@H](C#N)N13)N4C)C(=O)C(C)=C(OC)C5=O)C(=O)C(C)=C(OC)C2=O [RENIERAMYCIN M],Activity,[1],60%
same,Activity,[2],Toxic
same,Activity,NCI-H23 [3],inactive
same,Activity,NCI-H23 [4],inactive
same,Activity,NCI-H23 [5],inactive
same,Activity,NCI-H23 [6],Active
same,Activity,NCI-H23 [7],Active
same,Activity,[16],Non-toxic
same,Activity,[8],10%
same,Activity,NCI-H23 [9],Dose-dependent effect
same,Activity,[17],2.5%
same,Activity,NCI-H23 [10],51%
same,Activity,NCI-H23 [11],Dose-dependent effect
same,Activity,NCI-H23 [12],inactive
